Reference: ChEMBL document CHEMBL4184142, “A Naturally Occurring Isoform-Specific Probe for Highly Selective and Sensitive Detection of Human Cytochrome P450 3A5” (J Med Chem, 2017)

B1: Cytochrome P450 3A5 (Homo sapiens) (protein)
chain: MDLIPNLAVETWLLLAVSLVLLYLYGTRTHGLFKRLGIPGPTPLPLLGNVLSYRQGLWKFDTECYKKYGKMWGTYEGQLPVLAITDPDVIRTVLVKECYSVFTNRRSLGPVGFMKSAISLAEDEEWKRIRSLLSPTFTSGKLKEMFPIIAQYGDVLVRNLRREAEKGKPVTLKDIFGAYSMDVITGTSFGVNIDSLNNPQDPFVESTKKFLKFGFLDPLFLSIILFPFLTPVFEALNVSLFPKDTINFLSKSVNRMKKSRLNDKQKHRLDFLQLMIDSQNSKETESHKALSDLELAAQSIIFIFAGYETTSSVLSFTLYELATHPDVQQKLQKEIDAVLPNKAPPTYDAVVQMEYLDMVVNETLRLFPVAIRLERTCKKDVEINGVFIPKGSMVVIPTYALHHDPKYWTEPEEFRPERFSKKKDSIDPYIYTPFGTGPRNCIGMRFALMNMKLALIRVLQNFSFKPCKETQIPLKLDTQGLLQPEKPIVLKVDSRDGTLSGE

Tests used:
Cytochrome P450 3A4 [1] = molecular target: T1, Cytochrome P450 3A4 (Homo sapiens, UniProt P08684); assay: Substrate activity at CYP3A4 (unknown origin) assessed as enzyme-mediated compound turnover assessed per pmol protein at 10 uM; type: ADME
T1 sequence (P08684 whole entry): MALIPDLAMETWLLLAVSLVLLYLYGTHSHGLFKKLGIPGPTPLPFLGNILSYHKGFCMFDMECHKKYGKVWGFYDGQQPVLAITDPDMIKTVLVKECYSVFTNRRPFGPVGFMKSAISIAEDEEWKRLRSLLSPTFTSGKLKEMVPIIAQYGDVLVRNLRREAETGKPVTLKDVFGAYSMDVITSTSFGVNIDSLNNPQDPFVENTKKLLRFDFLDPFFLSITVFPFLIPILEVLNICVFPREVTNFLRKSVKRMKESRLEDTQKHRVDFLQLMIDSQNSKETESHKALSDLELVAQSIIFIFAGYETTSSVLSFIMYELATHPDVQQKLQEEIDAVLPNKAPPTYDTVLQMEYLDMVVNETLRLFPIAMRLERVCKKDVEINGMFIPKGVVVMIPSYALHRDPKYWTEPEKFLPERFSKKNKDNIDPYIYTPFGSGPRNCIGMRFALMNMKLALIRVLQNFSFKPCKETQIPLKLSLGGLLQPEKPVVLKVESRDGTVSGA

Cytochrome P450 3A5 [2] = molecular target: T2, Cytochrome P450 3A5 (Homo sapiens, UniProt P20815); assay: Substrate activity at CYP3A5 (unknown origin) assessed as enzyme-mediated compound turnover assessed per pmol protein at 10 uM; type: ADME
[3] = Drug metabolism in human liver microsomes assessed as Vmax for 2-O-demethylation; type: ADME, microsome
In short: (§1)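 Pooled HLM at 0.4 mg/mL incubated 20 min at 37 °C with substrate at 2, 5, 10, 20, 50, 100, 200 μM. Buffer was 100 mM potassium phosphate pH 7.4 with an NADPH-generating system, methanol 1% (v/v) final, 3 min preincubation. Reaction stopped with ice-cold methanol; 2-O-demethylated metabolite read by UFLC-DAD. Apparent Km and Vmax from nonlinear regression; three experiments in duplicate.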

Cytochrome P450 3A4 [4] = molecular target: T1, Cytochrome P450 3A4; assay: Substrate activity at recombinant human CYP3A4 expressed in bactosomes assessed as intrinsic clearance by measuring ratio of Vmax/Km for 2-O-demethylation assessed per pmol protein; type: ADME; conditions: recombinant enzyme
In short: (§2)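 Bactosome rhCYP3A4 (40 nM, 20 min) or rhCYP3A5 (20 nM, 5 min) incubated at 37 °C with substrate at 2–200 μM in 100 mM potassium phosphate pH 7.4 with NADPH-generating system, 1% methanol. Stopped with ice-cold methanol, demethylated metabolite quantified by UFLC-DAD. Km and Vmax from nonlinear regression; CLint = Vmax/Km. Three experiments in duplicate.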

[5] = Drug metabolism in s9 fractions (unknown origin) assessed as benzoic acid (6R,7S)-2,6,10-trihydroxy-1,3,11,12-tetramethoxy-6,7-dimethyl-5,6,7,8-tetrahydro-dibenzo[a,c]cycloocten-5-yl ester formation in presence of S-adenosyl-L-methionine by UFLC-DAD analysis; type: ADME, subcellular, S9 fraction
Cytochrome P450 3A4 [6] = molecular target: Cytochrome P450 3A4 (Homo sapiens, UniProt P08684, L210F); assay: Substrate activity at full length CYP3A4 L210F mutant (unknown origin) expressed in […] assessed as enzyme-mediated benzoic acid (6R,7S)-2,6,10-trihydroxy-1,3,11,12-tetramethoxy-6,7-dimethyl-5,6,7,8-tetrahydro-dibenzo[a,c]cycloocten-5-yl ester formation after 60 mins in presence of NADPH by UFLC-DAD analysis wild type CYP3A4; type: cell-based; conditions: 1 h
Cytochrome P450 3A4 (Homo sapiens, UniProt P08684, L210F), sequence (P08684 2-503 L210F limits assumed): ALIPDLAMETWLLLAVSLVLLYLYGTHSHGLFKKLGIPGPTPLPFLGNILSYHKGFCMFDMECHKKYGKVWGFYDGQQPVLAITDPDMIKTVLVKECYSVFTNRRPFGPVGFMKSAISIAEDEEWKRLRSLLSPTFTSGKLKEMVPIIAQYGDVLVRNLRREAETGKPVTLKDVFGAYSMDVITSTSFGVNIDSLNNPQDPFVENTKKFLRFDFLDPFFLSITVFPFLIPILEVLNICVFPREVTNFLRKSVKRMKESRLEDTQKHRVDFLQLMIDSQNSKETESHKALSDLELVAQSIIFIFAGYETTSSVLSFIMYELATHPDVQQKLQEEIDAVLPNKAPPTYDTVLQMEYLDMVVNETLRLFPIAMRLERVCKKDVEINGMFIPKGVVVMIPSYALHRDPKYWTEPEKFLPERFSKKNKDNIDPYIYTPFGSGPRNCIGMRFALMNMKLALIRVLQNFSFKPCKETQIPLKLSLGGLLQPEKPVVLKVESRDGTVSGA
In short: (§3)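 Full-length CYP3A4/CYP3A5 cDNA mutants transfected into COS-7 cells (4 μg plasmid per well). After 24 h, cells were sonicated and S9 fractions prepared (9000g supernatant). Incubation: 5 mg/mL S9 and 50 μM substrate in 100 mM potassium phosphate pH 7.4 with NADPH-generating system, 37 °C, 60 min. Stopped with methanol, metabolite quantified by UFLC-DAD.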

HepG2 = assay: Cytotoxicity against human HepG2 cells at 300 uM by CCK-8 assay; type: cell-based; conditions: hepg2, 300 µM
In short: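 HepG2 viability after exposure measured with CCK-8 kit. Cells grown in complete DMEM with 10% FCS.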

[7] = Drug metabolism in S9 fractions (unknown origin) assessed as benzoic acid (6R,7S)-2,6,10-trihydroxy-1,3,11,12-tetramethoxy-6,7-dimethyl-5,6,7,8-tetrahydro-dibenzo[a,c]cycloocten-5-yl ester formation in presence of UDP-glucuronic acid by UFLC-DAD analysis; type: ADME, subcellular, S9 fraction
[8] = Drug metabolism in s9 fractions (unknown origin) assessed as benzoic acid (6R,7S)-2,6,10-trihydroxy-1,3,11,12-tetramethoxy-6,7-dimethyl-5,6,7,8-tetrahydro-dibenzo[a,c]cycloocten-5-yl ester formation in presence of 3'-phosphoadenosine-5'-phosphosulfate by UFLC-DAD analysis; type: ADME, subcellular, S9 fraction
[9] = Intrinsic clearance in human liver microsomes assessed per mg liver microsome; type: ADME
In short: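 HLM at 0.4 mg/mL, 20 min at 37 °C, in 100 mM potassium phosphate pH 7.4 with NADPH-generating system (1 mM NADP+, 10 mM glucose-6-phosphate, 1 unit/mL G6PDH, 4 mM MgCl2). Substrate at 2–200 μM, 1% methanol. Km and Vmax from nonlinear regression. CLint = Vmax/Km. Three experiments in duplicate, mean ± SD.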

Cytochrome P450 3A5 [10] = molecular target: Cytochrome P450 3A5 (Homo sapiens, UniProt P20815, F210L); assay: Substrate activity at full length CYP3A5 F210L mutant (unknown origin) expressed in […] assessed as enzyme-mediated benzoic acid (6R,7S)-2,6,10-trihydroxy-1,3,11,12-tetramethoxy-6,7-dimethyl-5,6,7,8-tetrahydro-dibenzo[a,c]cycloocten-5-yl ester formation after 60 mins in presence of NADPH by UFLC-DAD analysis relative to wild type CYP3A5; type: ADME, cell-based; conditions: s9, 1 h; in short: as §3
Cytochrome P450 3A5 (Homo sapiens, UniProt P20815, F210L), sequence (P20815 whole entry F210L): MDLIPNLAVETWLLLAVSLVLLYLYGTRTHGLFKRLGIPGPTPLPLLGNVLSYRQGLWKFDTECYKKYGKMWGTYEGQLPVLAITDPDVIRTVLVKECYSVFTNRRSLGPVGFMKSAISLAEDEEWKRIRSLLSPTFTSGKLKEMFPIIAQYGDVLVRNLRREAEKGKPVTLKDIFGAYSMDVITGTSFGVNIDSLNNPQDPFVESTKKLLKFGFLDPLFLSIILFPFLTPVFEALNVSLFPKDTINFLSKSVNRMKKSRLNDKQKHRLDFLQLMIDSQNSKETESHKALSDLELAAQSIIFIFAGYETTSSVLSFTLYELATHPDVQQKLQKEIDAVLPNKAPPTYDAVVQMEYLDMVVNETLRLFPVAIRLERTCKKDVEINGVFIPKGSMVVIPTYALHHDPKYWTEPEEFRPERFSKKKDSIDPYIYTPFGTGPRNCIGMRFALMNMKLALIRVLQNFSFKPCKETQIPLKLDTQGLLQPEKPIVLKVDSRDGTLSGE

Cytochrome P450 3A5 [11] = molecular target: T2, Cytochrome P450 3A5; assay: Substrate activity at recombinant human CYP3A5 expressed in bactosomes assessed as intrinsic clearance by measuring ratio of Vmax/Km for 2-O-demethylation assessed per pmol protein; type: ADME; conditions: recombinant enzyme; in short: as §2
Cytochrome P450 3A5 [12] = molecular target: T2, Cytochrome P450 3A5; assay: Substrate activity at CYP3A5 in human HepG2 cell s9 fractions assessed as enzyme-mediated benzoic acid (6R,7S)-2,6,10-trihydroxy-1,3,11,12-tetramethoxy-6,7-dimethyl-5,6,7,8-tetrahydro-dibenzo[a,c]cycloocten-5-yl ester formation at 50 uM after 60 mins by LC-MS/MS analysis; type: ADME, S9 Fraction; conditions: s9, 1 h
In short: (§4)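 HepG2 or Caco-2 cells grown to 90% confluence in 75 cm2 flasks, trypsinized, sonicated in ice-cold PBS. S9 taken as the 9000g 20-min supernatant, protein by BCA. Incubated with 50 μM substrate and NADPH-generating system, pH 7.4 phosphate, 37 °C for 60 min. Stopped with ice-cold methanol, then centrifuged.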

[13] = Drug metabolism in human liver microsomes assessed as Km for 2-O-demethylation; type: ADME, microsome; in short: as §1
[14] = Substrate activity at CYP450 in human liver microsomes with NADPH-generating system assessed as CYP-mediated benzoic acid (6R,7S)-2,6,10-trihydroxy-1,3,11,12-tetramethoxy-6,7-dimethyl-5,6,7,8-tetrahydro-dibenzo[a,c]cycloocten-5-yl ester formation at 5 uM after 25 mins in presence of CYP inhibitor ABT; type: ADME
In short: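 Substrate at 5 μM in pooled HLM (0.2 mg protein/mL) with NADPH-generating system in 100 mM phosphate pH 7.4, 37 °C, with or without inhibitor: ketoconazole 1 μM for CYP3A. CYP3cide 1 μM and ABT 500 μM were preincubated with NADPH-generating system at 37 °C for 25 min. Metabolite quantified by UFLC-DAD. Three experiments in duplicate.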

Cytochrome P450 3A5 [15] = molecular target: T2, Cytochrome P450 3A5; assay: Substrate activity at CYP3A5 in human Caco2 cell s9 fractions assessed as enzyme-mediated benzoic acid (6R,7S)-2,6,10-trihydroxy-1,3,11,12-tetramethoxy-6,7-dimethyl-5,6,7,8-tetrahydro-dibenzo[a,c]cycloocten-5-yl ester formation at 50 uM after 60 mins by LC-MS/MS analysis; type: ADME, S9 Fraction; conditions: s9, 1 h; in short: as §4
Cytochrome P450 3A5 [16] = molecular target: T2, Cytochrome P450 3A5; assay: Substrate activity at CYP3A5 in human liver microsomes assessed as enzyme-mediated benzoic acid (6R,7S)-2,6,10-trihydroxy-1,3,11,12-tetramethoxy-6,7-dimethyl-5,6,7,8-tetrahydro-dibenzo[a,c]cycloocten-5-yl ester formation at 5 uM by LC-MS/MS analysis; type: ADME
[17] = substrate: COc1cc2c(c(OC)c1OC)-c1c(cc(O)c(OC)c1OC)C[C@H](C)[C@](C)(O)[C@H]2OC(=O)c1ccccc1; assay: Substrate activity at recombinant human CYP3A5 expressed in bactosomes assessed as Km for 2-O-demethylation after 5 mins by Eadie-Hofstee plot method; type: ADME
In short: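 Bactosome rhCYP3A5 (20 nM, coexpressed with human NADPH-P450 reductase) incubated 5 min at 37 °C with substrate 2–200 μM in 100 mM potassium phosphate pH 7.4 with NADPH-generating system, final methanol 1%. Reaction stopped with ice-cold methanol. Metabolite measured by UFLC-DAD. Apparent Km from nonlinear regression, plotted as Eadie–Hofstee. Three independent experiments in duplicate, mean ± SD.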

Molecule	Drug metabolism (Cytochrome P450 3A4 [1])	Drug metabolism (Cytochrome P450 3A5 [2])	other results
COc1cc2c(c(OC)c1OC)-c1c(cc(OC)c(OC)c1OC)C[C@H](C)[C@H](C)C2 [SCHISANDRIN A]	16 to 29 pmol/min	10 to 15 pmol/min	
C/C=C(/C)C(=O)OC1c2cc(OC)c(OC)c(OC)c2-c2c(cc3c(c2OC)OCO3)C[C@H](C)[C@@]1(C)O (stereo partly specified)	Metabolite_Notdetected	Metabolite_Notdetected	
COc1c2c(cc3c1-c1c(cc4c(c1OC)OCO4)C[C@H](C)[C@H](C)C3)OCO2 [SCHISANDRIN C]	Metabolite_Notdetected	Metabolite_Notdetected	
COc1cc2c(c(OC)c1OC)-c1c(cc3c(c1OC)OCO3)C[C@H](C)[C@@](C)(O)C2O (stereo partly specified)	4 to 9 pmol/min	1 to 3 pmol/min	
COc1cc2c(c(OC)c1OC)-c1c(cc3c(c1OC)OCO3)C(OC(=O)c1ccccc1)[C@](C)(O)[C@@H](C)C2 (stereo partly specified)	4 to 9 pmol/min	1 to 3 pmol/min	
COc1cc2c(c(OC)c1OC)-c1c(cc3c(c1OC)OCO3)C[C@H](C)[C@@](C)(O)C2OC(=O)c1ccccc1 (stereo partly specified)	Metabolite_Notdetected	Metabolite_Notdetected	
COc1c(O)cc2c(c1OC)-c1c(cc(O)c(OC)c1OC)C(O)[C@@H](C)[C@@H](C)C2 (stereo partly specified)	4 to 9 pmol/min	1 to 3 pmol/min	
COc1cc2c(c(OC)c1OC)-c1c(cc(O)c(OC)c1OC)C[C@H](C)[C@](C)(O)[C@H]2OC(=O)c1ccccc1	1 to 3 pmol/min	>= 30 pmol/min	Vmax [3]: 248.5 pmol/min/mg; Ratio (Cytochrome P450 3A4 [4]): 0.46 µL/min/pmol; Drug metabolism [5]: Metabolite_Notdetected; fold change (FC) (Cytochrome P450 3A4 [6]): 2.6; Activity (HepG2): Non-Toxic; Drug metabolism [7]: Metabolite_Notdetected; Drug metabolism [8]: Metabolite_Notdetected; microsomal CLint [9]: 50.2 µL/min/mg; fold change (FC) (Cytochrome P450 3A5 [10]): 2.1; Ratio (Cytochrome P450 3A5 [11]): 10.7 µL/min/pmol; Drug metabolism (Cytochrome P450 3A5 [12]): Metabolite_Detected; Km [13]: 4.95 µM; Drug metabolism [14]: Metabolite_Notdetected; Drug metabolism (Cytochrome P450 3A5 [15]): Metabolite_Detected; Drug metabolism (Cytochrome P450 3A5 [16]): 23.2 to 159 pmol/min/mg
COc1cc2c(c(O)c1OC)-c1c(cc(OC)c(OC)c1OC)C[C@H](C)[C@H](C)C2	10 to 15 pmol/min	4 to 9 pmol/min	
COc1cc2c(c(OC)c1OC)-c1c(cc3c(c1OC)OCO3)C[C@H](C)[C@H](C)C2 [WUWEIZISU B]	Metabolite_Notdetected	Metabolite_Notdetected	
COc1cc2c(c(OC)c1OC)-c1c(cc(OC)c(OC)c1OC)C[C@](C)(O)[C@@H](C)C2 [SCHIZANDRIN]	>= 30 pmol/min	1 to 3 pmol/min	
COc1cc2c(c(OC)c1OC)-c1c(cc3c(c1OC)OCO3)C[C@H](C)[C@@](C)(O)C2 [BESIGOMSIN]	10 to 15 pmol/min	1 to 3 pmol/min	
B1			Km [17]: 5.9 µM; Vmax [17]: 6.34e-05 µmol/min
